According to ChEMBL document CHEMBL1137088, “Distamycin analogues with enhanced lipophilicity: synthesis and antimicrobial activity” (2004):
Values after ≈ are worked out from the molar mass of the structure shown. Active and inactive are the calls of the source. No cut-off for these calls is given here.

How the values were obtained:
[1] = tested on: Staphylococcus aureus; test: Antibacterial activity against Staphylococcus aureus NCTC 6571 strain.; format: functional
[2] = tested on: Proteus vulgaris; test: Antibacterial activity against Proteus vulgaris NCTC 4175 strain.; format: functional
[3] = Antibacterial activity against Enterobacter cloacae NCTC 10005 strain; format: functional
[4] = tested on: Staphylococcus aureus; test: Antibacterial activity against methicillin-resistant Staphylococcus aureus (MRSA) PHLS M1 strain.; format: functional
In short: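 Read-out is the minimum inhibitory concentration, reported in µM. Amoxycillin is tested alongside as the reference antibiotic.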

[5] = tested on: Aspergillus niger; test: Antifungal activity against Aspergillus niger IMI17454 strain.; format: functional; details: Aspergillus niger; read-out: MIC
[6] = tested on: Escherichia coli; test: Antibacterial activity against Escherichia coli NCTC 9001 strain; format: functional
[7] = tested on: Mycolicibacterium fortuitum; test: Antibacterial activity against Mycobacterium fortuitum NCTC 10394 strain.; format: functional
[8] = tested on: Enterococcus faecalis; test: Antibacterial activity against Streptococcus faecalis NCTC 775 strain.; format: functional
[9] = tested on: Aspergillus nidulans; test: Antifungal activity against Aspergillus nidulans CABI 0160037 strain; format: functional
[10] = tested on: Klebsiella aerogenes; test: Antibacterial activity against Klebsiella aerogenes WRL CN 345 strain.; format: functional, WRL CN 375; details: Klebsiella aerogenes, WRL CN 375; read-out: MIC
[11] = tested on: Candida albicans; test: Antifungal activity against Candida albicans NCPF 3179 strain.; format: functional; details: Candida albicans; read-out: MIC
[12] = tested on: Enterococcus faecalis; test: Antibacterial activity against Streptococcus faecalis NCTC 775 strain; na = not active; format: functional, organism-based
[13] = Antifungal activity against Candida albicans NCPF 3179 strain; na = not active; format: functional
[14] = tested on: Staphylococcus aureus; test: Antibacterial activity against MRSA PHLS M1 strain; na = not active; format: functional, organism-based
[15] = tested on: Enterococcus faecalis; test: Antibacterial activity against Streptococcus faecalis NCTC 775 strain=; format: functional
[16] = tested on: Enterobacter cloacae; test: Antibacterial activity against Enterobacter cloacae NCTC 10005 strain.; format: functional, organism-based
[17] = tested on: Mycolicibacterium fortuitum; test: Antibacterial activity against Mycobacterium fortuitum NCTC 10394 strain=; format: functional
[18] = Antibacterial activity against Proteus vulgaris NCTC 4175 strain; na = not active; format: functional
[19] = tested on: Escherichia coli; test: Antibacterial activity against Escherichia coli NCTC 9001 strain.; format: functional, organism-based
[20] = tested on: Staphylococcus aureus; test: Antibacterial activity against MRSA PHLS M1 strain; format: functional

| MIC [13] | MIC [14] | MIC [15] | MIC [16] | MIC [17] | MIC [18] | MIC [19] | MIC [20] | Structure (SMILES) | MIC [1] | MIC [2] | MIC [3] | MIC [4] | MIC [5] | MIC [6] | MIC [7] | MIC [8] | MIC [9] | MIC [10] | MIC [11] | MIC [12] |
| --- | --- | --- | --- | --- | --- | --- | --- | --- | --- | --- | --- | --- | --- | --- | --- | --- | --- | --- | --- | --- |
| – | – | – | – | – | – | – | – | COc1cccc(C(=O)Nc2nc(C(=O)Nc3cc(C(=O)Nc4cc(C(=O)NCCCN(C)C)n(C)c4)n(C)c3)c(C(C)C)s2)c1 | 32.7 µM (≈ 21.2 µg/mL) | 65.5 µM (≈ 42.5 µg/mL) | 131 µM (≈ 85 µg/mL) | 32.7 µM (≈ 21.2 µg/mL) | 131 µM (≈ 85 µg/mL) | 65.5 µM (≈ 42.5 µg/mL) | 65.5 µM (≈ 42.5 µg/mL) | 32.7 µM (≈ 21.2 µg/mL) | 131 µM (≈ 85 µg/mL) | 32.7 µM (≈ 21.2 µg/mL) | 131 µM (≈ 85 µg/mL) | – |
| – | – | – | – | – | – | – | – | CC(=O)Nc1cc(C(=O)Nc2cc(C(=O)Nc3cc(C(=O)NCCCN(C)C)n(C)c3)c(C)s2)n(C)c1 | 78.5 µM (≈ 41.4 µg/mL) | 156 µM (≈ 82.3 µg/mL) | 156 µM (≈ 82.3 µg/mL) | 156 µM (≈ 82.3 µg/mL) | 156 µM (≈ 82.3 µg/mL) | 156 µM (≈ 82.3 µg/mL) | 38.9 µM (≈ 20.5 µg/mL) | – | 38.9 µM (≈ 20.5 µg/mL) | 156 µM (≈ 82.3 µg/mL) | 156 µM (≈ 82.3 µg/mL) | inactive |
| inactive | inactive | – | – | – | – | – | – | CC(C)CCn1cc(NC(=O)c2cc(NC=O)cn2C)cc1C(=O)Nc1cc(C(=O)NCCCN2CCN(C)CC2)n(C)c1 | 140 µM (≈ 85.1 µg/mL) | 140 µM (≈ 85.1 µg/mL) | 140 µM (≈ 85.1 µg/mL) | – | 140 µM (≈ 85.1 µg/mL) | 140 µM (≈ 85.1 µg/mL) | 69.3 µM (≈ 42.1 µg/mL) | 69.3 µM (≈ 42.1 µg/mL) | 69.3 µM (≈ 42.1 µg/mL) | 140 µM (≈ 85.1 µg/mL) | – | – |
| – | – | – | – | – | – | – | – | Cc1sc(NC(=O)c2cc(NC=O)cn2C)cc1C(=O)Nc1cc(C(=O)NCCCN(C)C)n(C)c1 | 39.8 µM (≈ 20.4 µg/mL) | 79.6 µM (≈ 40.9 µg/mL) | 159 µM (≈ 81.7 µg/mL) | 159 µM (≈ 81.7 µg/mL) | 159 µM (≈ 81.7 µg/mL) | 159 µM (≈ 81.7 µg/mL) | 159 µM (≈ 81.7 µg/mL) | 79.6 µM (≈ 40.9 µg/mL) | 159 µM (≈ 81.7 µg/mL) | 159 µM (≈ 81.7 µg/mL) | 159 µM (≈ 81.7 µg/mL) | – |
| inactive | inactive | 140 µM (≈ 84.4 µg/mL) | inactive | 140 µM (≈ 84.4 µg/mL) | inactive | inactive | – | COc1cccc(C(=O)Nc2cc(C(=O)Nc3cc(C(=O)Nc4cc(C(=O)NCCCN(C)C)n(C)c4)n(C)c3)n(C)c2)c1 | 69.8 µM (≈ 42.1 µg/mL) | – | – | – | 140 µM (≈ 84.4 µg/mL) | – | – | – | 69.8 µM (≈ 42.1 µg/mL) | 140 µM (≈ 84.4 µg/mL) | – | – |
| – | – | – | – | – | – | – | – | CC(=O)Nc1nc(C(=O)Nc2cc(C(=O)Nc3nc(C(=O)NCCCN(C)C)c(C(C)C)s3)n(C)c2)c(C(C)C)s1 | 4.3 µM (≈ 2.59 µg/mL) | 69.8 µM (≈ 42.1 µg/mL) | 69.8 µM (≈ 42.1 µg/mL) | 4.3 µM (≈ 2.59 µg/mL) | 4.3 µM (≈ 2.59 µg/mL) | 70 µM (≈ 42.2 µg/mL) | 17.5 µM (≈ 10.5 µg/mL) | 4.3 µM (≈ 2.59 µg/mL) | – | 69.8 µM (≈ 42.1 µg/mL) | 34.9 µM (≈ 21 µg/mL) | – |
| – | – | – | inactive | – | inactive | inactive | 63.6 µM (≈ 42.8 µg/mL) | COc1ccc(CC(=O)Nc2cc(C(=O)Nc3cc(C(=O)Nc4cc(C(=O)NCCCN(C)C)n(C)c4)n(CCC(C)C)c3)n(C)c2)cc1 | 15.9 µM (≈ 10.7 µg/mL) | – | – | – | 15.9 µM (≈ 10.7 µg/mL) | – | 15.9 µM (≈ 10.7 µg/mL) | 15.9 µM (≈ 10.7 µg/mL) | 15.9 µM (≈ 10.7 µg/mL) | 15.9 µM (≈ 10.7 µg/mL) | 15.9 µM (≈ 10.7 µg/mL) | – |
| – | inactive | – | – | – | – | – | – | Cn1cc(NC(=O)c2cc(NC(=O)c3cc(NC=O)cn3C)cn2C)cc1C(=O)NCCCN1CCCC1 | 1200 µM (≈ 627 µg/mL) | 157 µM (≈ 82 µg/mL) | 157 µM (≈ 82 µg/mL) | – | 157 µM (≈ 82 µg/mL) | 157 µM (≈ 82 µg/mL) | 78.5 µM (≈ 41 µg/mL) | – | 157 µM (≈ 82 µg/mL) | 157 µM (≈ 82 µg/mL) | 157 µM (≈ 82 µg/mL) | inactive |

| Structure (SMILES) | MIC [13] | MIC [14] | MIC [15] | MIC [16] | MIC [17] | MIC [18] | MIC [19] | MIC [20] | MIC [1] | MIC [2] | MIC [3] | MIC [4] | MIC [5] | MIC [6] | MIC [7] | MIC [8] | MIC [9] | MIC [10] | MIC [11] | MIC [12] |
| --- | --- | --- | --- | --- | --- | --- | --- | --- | --- | --- | --- | --- | --- | --- | --- | --- | --- | --- | --- | --- |
| CC(C)n1cc(NC(=O)c2cc(NC=O)cn2C)cc1C(=O)Nc1cc(C(=O)NCCCN2CCCC2)n(C)c1 | inactive | – | – | – | – | – | – | – | 150 µM (≈ 82.6 µg/mL) | 150 µM (≈ 82.6 µg/mL) | 75.2 µM (≈ 41.4 µg/mL) | 75.2 µM (≈ 41.4 µg/mL) | 150 µM (≈ 82.6 µg/mL) | inactive | 150 µM (≈ 82.6 µg/mL) | 75.2 µM (≈ 41.4 µg/mL) | 150 µM (≈ 82.6 µg/mL) | 37.6 µM (≈ 20.7 µg/mL) | – | – |
